What was measured:
Homo sapiens [1] = species: Homo sapiens; assay: Activity of human recombinant carbonic anhydrase 7 C183S/C217S mutant
[2] = Inhibition of human recombinant carbonic anhydrase 7 C183S/C217S mutant using carbon-dioxide as substrate preincubated for 10 mins prior to substrate addition by […]
Outline: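 Stopped-flow CO2 hydration by Khalifah's method: 0.2 mM phenol red read at 557 nm, 10 mM HEPES pH 7.5, 0.1 M Na2SO4, CO2 1.7–17 mM, initial rates over 10–100 s. Enzyme preincubated 10 min at room temperature with at least 7 inhibitor concentrations, from 10 mM DMSO-water stock diluted down to 1 nM. Triplicates; Ki by non-linear least-squares fitting.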

[3] = Inhibition of human recombinant carbonic anhydrase 7 C183S/C217S mutant phosphatase activity using 4-nitrophenyl phosphate as substrate preincubated for 10 mins prior to substrate addition by […]
Outline: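 Phosphatase assay with 4-nitrophenyl phosphate at 0.08–5 mM, 25 °C, 4-nitrophenol release read at 405 nm. Buffer: 10 mM HEPES/10 mM Tris pH 7.4 with 0.1 M Na2SO4. Spontaneous hydrolysis subtracted.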

[4] = Inhibition of human recombinant carbonic anhydrase 7 C183S/C217S mutant hydrolysis activity using 4-nitrophenyl acetate as substrate preincubated for 10 mins prior to substrate addition by […]
Outline: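 Esterase assay with 4-nitrophenyl acetate dissolved in acetonitrile (final MeCN 5%). Buffer: 10 mM HEPES/10 mM Tris pH 7.4 with 0.1 M Na2SO4; enzyme 0.10–5.0 µM. […] Spontaneous hydrolysis subtracted.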

Homo sapiens [5] = species: Homo sapiens; assay: Ratio of Kcat to Km for human recombinant carbonic anhydrase 7 C183S/C217S mutant
[6] = substrate: CC(=O)Oc1ccc([N+](=O)[O-])cc1; assay: (§1) Ratio of Kcat to Km for human recombinant carbonic anhydrase 3
[7] = substrate: O=[N+]([O-])c1ccc(OP(=O)(O)O)cc1; assay: as §1
[8] = substrate: CC(=O)Oc1ccc([N+](=O)[O-])cc1; assay: (§2) Activity of human recombinant carbonic anhydrase 3
[9] = substrate: O=[N+]([O-])c1ccc(OP(=O)(O)O)cc1; assay: as §2
[10] = substrate: O=[N+]([O-])c1ccc(OP(=O)(O)O)cc1; assay: Ratio of Kcat to Km for human recombinant carbonic anhydrase 7
[11] = substrate: CC(=O)Oc1ccc([N+](=O)[O-])cc1; assay: (§3) Activity of S-glutathionylated form of human recombinant carbonic anhydrase 7
[12] = substrate: O=[N+]([O-])c1ccc(OP(=O)(O)O)cc1; assay: as §3
[13] = substrate: CC(=O)Oc1ccc([N+](=O)[O-])cc1; assay: (§4) Activity of human recombinant carbonic anhydrase 7
[14] = substrate: O=[N+]([O-])c1ccc(OP(=O)(O)O)cc1; assay: as §4
[15] = substrate: O=[N+]([O-])c1ccc(OP(=O)(O)O)cc1; assay: Ratio of Kcat to Km for S-glutathionylated form of human recombinant carbonic anhydrase 7

CC(=O)Oc1ccc([N+](=O)[O-])cc1
Km (Homo sapiens [1]): 1060 µM

CC(=O)Nc1nnc(S(N)(=O)=O)s1 [ACETAZOLAMIDE]
Ki [2]: 3 nM
IC50 [3]: 2910 nM
IC50 [4]: 170 nM

O=[N+]([O-])c1ccc(OP(=O)(O)O)cc1
Km (Homo sapiens [1]): 2210 µM
kcat/Km (Homo sapiens [5]): 3.03 ×10⁴ /M/s

B1: Carbonic anhydrase 3 (Homo sapiens), P07451 (protein)
chain: MAKEWGYASHNGPDHWHELFPNAKGENQSPVELHTKDIRHDPSLQPWSVSYDGGSAKTILNNGKTCRVVFDDTYDRSMLRGGPLPGPYRLRQFHLHWGSSDDHGSEHTVDGVKYAAELHLVHWNPKYNTFKEALKQRDGIAVIGIFLKIGHENGEFQIFLDALDKIKTKGKEAPFTKFDPSCLFPACRDYWTYQGSFTTPPCEECIVWLLLKEPMTVSSDQMAKLRSLLSSAENEPPVPLVSNWRPPQPINNRVVRASFK
kcat/Km [6]: 139 M⁻¹ s⁻¹
kcat/Km [7]: 45.3 M⁻¹ s⁻¹
Km [8]: 1230 µM
Km [9]: 1340 µM

B2: Carbonic anhydrase 7 (Homo sapiens), P43166 (protein)
chain: MTGHHGWGYGQDDGPSHWHKLYPIAQGDRQSPINIISSQAVYSPSLQPLELSYEACMSLSITNNGHSVQVDFNDSDDRTVVTGGPLEGPYRLKQFHFHWGKKHDVGSEHTVDGKSFPSELHLVHWNAKKYSTFGEAASAPDGLAVVGVFLETGDEHPSMNRLTDALYMVRFKGTKAQFSCFNPKCLLPASRHYWTYPGSLTTPPLSESVTWIVLREPICISERQMGKFRSLLFTSEDDERIHMVNNFRPPQPLKGRVVKASFRA
kcat/Km [10]: 2.89 ×10⁴ /M/s
Km [11]: 500 µM
Km [12]: 970 µM
Km [13]: 750 µM
Km [14]: 1430 µM
kcat/Km [15]: 3.04 ×10⁴ /M/s

From ChEMBL document CHEMBL1949606, “Carbonic anhydrase VII is S-glutathionylated without loss of catalytic activity and affinity for sulfonamide inhibitors” (Bioorg Med Chem Lett, 2012)
